Data as given in ChEMBL document CHEMBL2390828, “Synthesis and biological characterization of spiro[2H-(1,3)-benzoxazine-2,4'-piperidine] based histone deacetylase inhibitors” (Eur J Med Chem, 2013).

Experiments:
[1] = Permeability from apical to basolateral side across human Caco2 cells after 2 hrs by LC-MS analysis; format: ADME, cell-based; details: Caco-2, read-out: permeability
[2] = target: T1, Protein deacetylase HDAC6 (Homo sapiens, UniProt Q9UBN7); assay: Inhibition of HDAC6 (unknown origin)
T1 sequence (Q9UBN7 whole entry): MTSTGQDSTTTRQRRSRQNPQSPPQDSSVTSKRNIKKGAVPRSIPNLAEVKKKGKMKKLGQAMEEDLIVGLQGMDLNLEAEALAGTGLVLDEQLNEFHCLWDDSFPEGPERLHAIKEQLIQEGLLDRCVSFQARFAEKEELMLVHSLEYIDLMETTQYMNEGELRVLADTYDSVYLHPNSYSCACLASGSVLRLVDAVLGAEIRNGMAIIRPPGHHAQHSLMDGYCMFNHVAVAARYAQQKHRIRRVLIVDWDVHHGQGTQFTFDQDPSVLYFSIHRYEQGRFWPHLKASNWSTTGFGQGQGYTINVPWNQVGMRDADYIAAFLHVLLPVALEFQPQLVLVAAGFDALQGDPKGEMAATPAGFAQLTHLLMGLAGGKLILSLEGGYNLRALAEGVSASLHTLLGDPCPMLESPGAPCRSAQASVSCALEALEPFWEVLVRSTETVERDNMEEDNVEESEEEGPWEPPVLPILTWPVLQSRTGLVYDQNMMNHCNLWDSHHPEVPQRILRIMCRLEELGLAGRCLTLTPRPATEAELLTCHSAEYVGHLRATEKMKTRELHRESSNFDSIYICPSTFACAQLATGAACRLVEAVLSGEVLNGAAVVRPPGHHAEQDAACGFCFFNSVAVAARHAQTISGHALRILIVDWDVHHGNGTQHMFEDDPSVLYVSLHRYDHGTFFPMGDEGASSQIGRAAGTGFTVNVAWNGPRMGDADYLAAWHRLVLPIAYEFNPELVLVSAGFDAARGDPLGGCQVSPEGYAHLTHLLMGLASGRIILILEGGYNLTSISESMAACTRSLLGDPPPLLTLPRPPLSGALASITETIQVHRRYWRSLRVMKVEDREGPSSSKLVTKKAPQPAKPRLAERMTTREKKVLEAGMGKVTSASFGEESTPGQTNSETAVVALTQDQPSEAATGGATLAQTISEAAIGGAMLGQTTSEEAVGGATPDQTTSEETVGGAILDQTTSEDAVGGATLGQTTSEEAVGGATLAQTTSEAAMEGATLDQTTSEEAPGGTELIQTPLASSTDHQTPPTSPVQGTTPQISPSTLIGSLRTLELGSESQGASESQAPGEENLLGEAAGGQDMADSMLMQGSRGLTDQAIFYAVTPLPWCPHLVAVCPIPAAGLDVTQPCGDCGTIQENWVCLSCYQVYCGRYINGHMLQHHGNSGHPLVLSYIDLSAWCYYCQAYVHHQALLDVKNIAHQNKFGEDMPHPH

Histone deacetylase 2 = Histone deacetylase 2 (Homo sapiens, UniProt Q92769); assay: Inhibition of HDAC2 (unknown origin)
Histone deacetylase 2, sequence (Q92769 whole entry): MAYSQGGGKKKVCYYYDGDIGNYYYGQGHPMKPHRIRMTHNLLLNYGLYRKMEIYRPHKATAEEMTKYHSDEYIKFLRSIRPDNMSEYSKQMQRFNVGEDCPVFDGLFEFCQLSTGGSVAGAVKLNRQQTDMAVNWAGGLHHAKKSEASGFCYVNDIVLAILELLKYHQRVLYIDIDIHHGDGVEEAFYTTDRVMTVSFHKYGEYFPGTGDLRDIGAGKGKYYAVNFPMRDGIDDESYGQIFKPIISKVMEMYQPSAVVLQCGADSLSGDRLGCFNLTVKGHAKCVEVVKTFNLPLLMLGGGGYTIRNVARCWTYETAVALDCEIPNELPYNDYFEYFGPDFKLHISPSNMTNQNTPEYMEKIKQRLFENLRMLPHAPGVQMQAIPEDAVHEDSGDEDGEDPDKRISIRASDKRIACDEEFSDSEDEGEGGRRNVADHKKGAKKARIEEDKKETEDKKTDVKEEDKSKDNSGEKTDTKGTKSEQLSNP

Histone deacetylase 3 = Histone deacetylase 3 (Homo sapiens, UniProt O15379); assay: Inhibition of HDAC3 (unknown origin)
Histone deacetylase 3, sequence (O15379 whole entry): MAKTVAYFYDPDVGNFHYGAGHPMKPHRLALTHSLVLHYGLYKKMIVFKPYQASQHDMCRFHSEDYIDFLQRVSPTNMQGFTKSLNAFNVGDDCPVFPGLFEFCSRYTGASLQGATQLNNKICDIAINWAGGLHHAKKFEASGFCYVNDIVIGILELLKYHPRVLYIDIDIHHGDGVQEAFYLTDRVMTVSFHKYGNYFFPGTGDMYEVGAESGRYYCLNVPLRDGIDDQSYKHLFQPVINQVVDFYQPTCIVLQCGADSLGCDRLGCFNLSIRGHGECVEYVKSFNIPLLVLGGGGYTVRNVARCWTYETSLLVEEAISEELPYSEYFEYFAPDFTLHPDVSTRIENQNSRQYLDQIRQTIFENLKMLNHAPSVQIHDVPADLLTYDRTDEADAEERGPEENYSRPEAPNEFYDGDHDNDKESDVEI

[3] = target: Voltage-gated inwardly rectifying potassium channel KCNH2 (Homo sapiens, UniProt Q12809); assay: Displacement of [3H]astemizole from human ERG channel transfected in HEK293 cells after 60 mins by liquid scintillation counting analysis; format: cell-based
Voltage-gated inwardly rectifying potassium channel KCNH2, sequence (Q12809 whole entry): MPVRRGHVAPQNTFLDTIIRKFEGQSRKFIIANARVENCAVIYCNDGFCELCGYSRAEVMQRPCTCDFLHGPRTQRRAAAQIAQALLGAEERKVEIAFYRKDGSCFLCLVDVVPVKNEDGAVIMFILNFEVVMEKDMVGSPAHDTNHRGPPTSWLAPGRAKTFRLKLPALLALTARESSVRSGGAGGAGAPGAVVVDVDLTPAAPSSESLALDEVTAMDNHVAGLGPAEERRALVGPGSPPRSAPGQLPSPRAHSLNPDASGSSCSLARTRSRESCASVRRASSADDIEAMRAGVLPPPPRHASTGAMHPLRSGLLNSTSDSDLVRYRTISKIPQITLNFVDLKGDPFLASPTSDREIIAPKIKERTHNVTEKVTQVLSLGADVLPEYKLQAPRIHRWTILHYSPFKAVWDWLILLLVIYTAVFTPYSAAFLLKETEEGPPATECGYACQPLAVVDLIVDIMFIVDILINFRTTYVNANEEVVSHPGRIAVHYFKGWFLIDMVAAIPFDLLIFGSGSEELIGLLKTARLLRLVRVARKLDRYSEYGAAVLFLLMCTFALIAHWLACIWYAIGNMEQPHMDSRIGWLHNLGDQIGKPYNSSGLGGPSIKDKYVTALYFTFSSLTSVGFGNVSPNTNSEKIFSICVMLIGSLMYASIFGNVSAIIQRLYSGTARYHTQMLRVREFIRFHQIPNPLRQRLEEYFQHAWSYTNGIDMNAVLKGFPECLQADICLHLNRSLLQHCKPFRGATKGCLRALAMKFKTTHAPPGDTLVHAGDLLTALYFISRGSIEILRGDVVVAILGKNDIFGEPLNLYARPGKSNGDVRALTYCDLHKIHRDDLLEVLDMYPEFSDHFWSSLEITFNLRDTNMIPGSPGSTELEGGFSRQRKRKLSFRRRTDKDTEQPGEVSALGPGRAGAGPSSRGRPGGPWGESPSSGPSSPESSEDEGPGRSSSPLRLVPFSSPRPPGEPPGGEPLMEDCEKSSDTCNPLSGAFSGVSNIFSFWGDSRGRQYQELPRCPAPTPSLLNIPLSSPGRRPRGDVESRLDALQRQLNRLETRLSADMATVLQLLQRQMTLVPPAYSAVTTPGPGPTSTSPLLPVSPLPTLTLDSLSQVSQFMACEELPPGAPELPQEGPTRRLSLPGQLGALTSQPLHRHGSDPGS

[4] = Metabolic stability in human liver microsomes after 30 mins by LC-MS/MS analysis; format: ADME, Microsome; details: read-out: Stability
Summary of the method: (§1)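 Compounds were incubated with mouse or human liver microsomal preparation for 30 min at 37 °C. The reaction was stopped with CH3CN. Unmetabolized compound was quantified by LC-MS/MS in MRM mode and reported as percent remaining. Replicates n ≥ 2, mean values given.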

[5] = Metabolic stability in mouse liver microsomes after 30 mins by LC-MS/MS analysis; format: ADME, Microsome; details: read-out: Stability; summary of the method: as §1
Mus musculus = assay: Cmax in CD1 mouse at 15 mg/kg, po; details: mouse, in vivo
[6] = Oral bioavailability in CD1 mouse at 15 mg/kg; details: in vivo

For `O=C(/C=C/c1ccc2c(c1)C(=O)CC1(CCN(Cc3ccccc3)CC1)O2)NO`, which Papp A→B at 2 h [1] is on record?
Its Papp A→B at 2 h is 5.6 ×10⁻⁶ cm/s.

And the IC50 [2]?
The IC50 was 103 nM.

What about the IC50 (Histone deacetylase 2) of the same molecule?
The IC50 was 270 nM.

What about the IC50 (Histone deacetylase 3) of the same molecule?
Its IC50 is 65 nM.

And the IC50 [3]?
The IC50 was 3810 nM.

And the remaining at 0.5 h [4]?
The remaining at 0.5 h was 55%.

What about the remaining at 0.5 h [5] of the same molecule?
The remaining at 0.5 h was 32%.

What about the Cmax (Mus musculus) of the same molecule?
The Cmax was 823 nM.

What about the bioavailability [6] of the same molecule?
Its bioavailability is 31.5%.
